Activity data for 4 compounds are collected here from ChEMBL document CHEMBL4368872, “Synthesis and anticonvulsant activity of phenoxyacetyl derivatives of amines, including aminoalkanols and amino acids” (Medchemcomm, 2018).

Series [1] concerns Mus musculus. Nature of the series: Anticonvulsant activity in CF-1 mouse model of maximal electroshock-induced seizure assessed as suppression of tonic hind limb extension at 300 mg/kg, ip measured at 0.5 hrs post dose. Format: functional, organism-based. In a few lines: (§1)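 Mice dosed i.p. and given maximal electroshock at 50 mA. Read-out is protection, reported as number protected / number tested at 0.25, 0.5, 1 and 4 h after dosing.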
(In the maximal electroshock model the usual endpoint is tonic extension of the hind limbs.)

The subject of series [2] is Mus musculus. Nature of the series: Anticonvulsant activity in CF-1 mouse model of maximal electroshock-induced seizure assessed as suppression of tonic hind limb extension at 30 mg/kg, ip measured at 4 hrs post dose. Format: functional, organism-based. In short, it runs like this:
as §1

Series [3] relates to Mus musculus. Nature of the series: Anticonvulsant activity in CF-1 mouse model of subcutaneous pentylenetetrazole-induced seizure assessed as reduction in convulsions at 300 mg/kg, ip measured at 4 hrs post dose. The class given is functional, organism-based. In short, it runs like this:
(§2)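 Mice dosed i.p., then given pentylenetetrazole 85 mg/kg in 0.9% NaCl s.c. into the posterior midline of the neck. Seizures watched for at least 30 min. Scored as protected / tested at 0.5 and 4 h.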

Series [4] can be described thus: Neurotoxicity in CF-1 mouse at 100 mg/kg, ip measured after 4 hrs by rotarod test. The class given is toxicity, organism-based. The settings on record: in vivo. In a few lines: (§3)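 Mice dosed i.p. were placed on a 1 in. knurled rod turning at 6 rpm. Toxicity was scored as failure to keep balance for at least 1 min, i.e. falling off three or more times. Results are reported as animals showing toxicity / animals tested at each time point.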
(In general: The rotarod test checks motor coordination on a turning rod.)

The test system of series [5] is Mus musculus. The series is described as follows: Anticonvulsant activity in CF-1 mouse model of subcutaneous pentylenetetrazole-induced seizure assessed as reduction in convulsions at 30 mg/kg, ip measured at 4 hrs post dose. The class given is functional, organism-based. In short, it runs like this:
as §2

Series [6] has as its system Mus musculus. Nature of the series: Anticonvulsant activity in CF-1 mouse model of subcutaneous pentylenetetrazole-induced seizure assessed as reduction in convulsions at 100 mg/kg, ip measured at 4 hrs post dose. Format: functional, organism-based. In short, it runs like this:
as §2

Series [7] deals with Mus musculus. Nature of the series: Anticonvulsant activity in CF-1 mouse model of subcutaneous pentylenetetrazole-induced seizure assessed as reduction in convulsions at 30 mg/kg, ip measured at 0.5 hrs post dose. The class given is functional, organism-based. In a few lines: as §2
Series [8] in a line: Neurotoxicity in CF-1 mouse at 300 mg/kg, ip measured after 0.5 hrs by rotarod test. Format: toxicity, organism-based. The settings on record: in vivo. In short, it runs like this: as §3
Series [9] in a line: Neurotoxicity in CF-1 mouse at 30 mg/kg, ip measured after 4 hrs by rotarod test. The class given is toxicity, organism-based. Conditions: in vivo. In short, it runs like this: as §3
Series [10] concerns Mus musculus. Nature of the series: Anticonvulsant activity in CF-1 mouse model of subcutaneous pentylenetetrazole-induced seizure assessed as reduction in convulsions at 300 mg/kg, ip measured at 0.5 hrs post dose. The class given is functional, organism-based. In a few lines: as §2
A short description of series [11]: Neurotoxicity in CF-1 mouse at 300 mg/kg, ip measured after 4 hrs by rotarod test. The class given is toxicity, organism-based. The settings on record: in vivo. In short, it runs like this:
as §3

Series [12] concerns Mus musculus. Nature of the series: Anticonvulsant activity in CF-1 mouse model of maximal electroshock-induced seizure assessed as suppression of tonic hind limb extension at 100 mg/kg, ip measured at 0.5 hrs post dose. Format: functional, organism-based. In short, it runs like this: as §1
A short description of series [13]: Neurotoxicity in CF-1 mouse at 30 mg/kg, ip measured after 0.5 hrs by rotarod test. The class given is toxicity, organism-based. Conditions: in vivo. In short, it runs like this:
as §3

The test system of series [14] is Mus musculus. Nature of the series: Anticonvulsant activity in CF-1 mouse model of maximal electroshock-induced seizure assessed as suppression of tonic hind limb extension at 30 mg/kg, ip measured at 0.5 hrs post dose. Format: functional, organism-based. In a few lines:
as §1

A short description of series [15]: Neurotoxicity in CF-1 mouse at 100 mg/kg, ip measured after 0.5 hrs by rotarod test. The settings on record: in vivo. The class given is toxicity, organism-based. In a few lines: as §3
Series [16] concerns Mus musculus. Nature of the series: Anticonvulsant activity in CF-1 mouse model of subcutaneous pentylenetetrazole-induced seizure assessed as reduction in convulsions at 100 mg/kg, ip measured at 0.5 hrs post dose. Format: functional, organism-based. In short, it runs like this: as §2
Series [17] has as its system Mus musculus. The series is described as follows: Anticonvulsant activity in CF-1 mouse model of maximal electroshock-induced seizure assessed as suppression of tonic hind limb extension at 300 mg/kg, ip measured at 4 hrs post dose. The class given is functional, organism-based. In a few lines:
as §1

The subject of series [18] is Mus musculus. Nature of the series: Anticonvulsant activity in CF-1 mouse model of maximal electroshock-induced seizure assessed as suppression of tonic hind limb extension at 100 mg/kg, ip measured at 4 hrs post dose. Format: functional, organism-based. In a few lines: as §1

Activity calls are given as the source filed them. The calls are words filed in the database; no cut-off is given here.

Consider `Cc1cc(C)c(OCC(=O)NCC(O)c2ccccc2)c(C)c1` (stereo unspecified), for which the outcome in the series on Mus musculus [1], in the series on Mus musculus [2], in the series on Mus musculus [3], with Mus musculus [5], in the series on Mus musculus [6] and in the series with Mus musculus [7] was inactive. The result in the series with Mus musculus [10], with Mus musculus [12], in the series on Mus musculus [14], with Mus musculus [16], in the series with Mus musculus [17] and in the series with Mus musculus [18] was inactive. Further, the Activity result is given as “Non-Toxic” in series [4]; “Toxic” in series [8]; “Non-Toxic” in [9]; “Non-Toxic” in series [11]; “Non-Toxic” in series [13]; “Non-Toxic” in [15].
With `Cc1cccc(C)c1OCC(=O)NCCc1ccccc1`, the outcome with Mus musculus [1], in the series on Mus musculus [2], in the series with Mus musculus [3], in the series on Mus musculus [5], in the series on Mus musculus [6] and in the series with Mus musculus [7] was inactive. The result in the series on Mus musculus [10], in the series with Mus musculus [12], in the series with Mus musculus [14], in the series with Mus musculus [16], in the series on Mus musculus [17] and in the series with Mus musculus [18] was inactive. Further, the Activity entry in series [4], in series [9], in [11], in series [13] and in series [15] was “Non-Toxic” in each case.
As to `Cc1cccc(C)c1OCC(=O)N[C@@H](C)CO`, the outcome in the series with Mus musculus [1] and in the series with Mus musculus [17] was Active. The result in the series on Mus musculus [2], in the series with Mus musculus [3], in the series on Mus musculus [5], with Mus musculus [6], in the series on Mus musculus [7] and with Mus musculus [10] was inactive. In addition, the result in the series with Mus musculus [12], in the series on Mus musculus [14], with Mus musculus [16] and in the series on Mus musculus [18] was inactive. In addition, in series [9], the Activity result was “Non-Toxic”.
Regarding `Cc1cccc(C)c1OCC(=O)NC(C)C(=O)O` (stereo unspecified), the outcome in the series on Mus musculus [1], in the series on Mus musculus [2], with Mus musculus [3], in the series with Mus musculus [5], in the series on Mus musculus [6] and with Mus musculus [7] was inactive. The outcome with Mus musculus [10], in the series on Mus musculus [12], in the series on Mus musculus [14], with Mus musculus [16], in the series with Mus musculus [17] and with Mus musculus [18] was inactive. Besides, the Activity entry in series [4], in series [8], in [9], in series [11], in series [13] and in series [15] was “Non-Toxic” throughout.
